{
  "source": "ChEMBL document CHEMBL4028867",
  "about": "“Design, Synthesis, and Characterization of N-Oxide-Containing Heterocycles with in Vivo Sterilizing Antitubercular Activity” (J Med Chem, 2017)",
  "key": {"Mus musculus [1]": {"tested_on": "Mus musculus", "assay": "Hepatotoxicity in BALB/c mouse assessed as change in alkaline phosphatase level in plasma at 200 mg/kg, po qd administered via gavage after 10 days", "format": "toxicity, organism-based", "conditions": "in vivo, 240 h"}, "Staphylococcus aureus": {"tested_on": "Staphylococcus aureus", "assay": "Antimicrobial activity against Staphylococcus aureus ATCC 29213 at 200 uM incubated for 16 hrs", "format": "functional"}, "Mus musculus [2]": {"tested_on": "Mus musculus", "assay": "Toxicity in BALB/c mouse assessed as change in liver weight at 200 mg/kg, po qd administered via gavage after 10 days", "format": "organism-based", "conditions": "in vivo, 240 h", "in_short": "(§1)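 Mice given one daily oral gavage dose of 200 mg/kg body weight for 10 days with daily behavioural monitoring (hippocratic screening); heart, lung, spleen, kidney and liver weights compared with controls by ANOVA and Dunnett's test, p < 0.05.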"}, "Mus musculus [3]": {"tested_on": "Mus musculus", "assay": "Hepatotoxicity in BALB/c mouse assessed as change in aspartate aminotransferase level in plasma at 200 mg/kg, po qd administered via gavage after 10 days", "format": "toxicity, organism-based", "conditions": "in vivo, 240 h"}, "Cytochrome P450 2B6": {"molecular_target": "T1, Cytochrome P450 2B6 (Homo sapiens, UniProt P20813)", "T1 sequence (P20813 whole entry)": "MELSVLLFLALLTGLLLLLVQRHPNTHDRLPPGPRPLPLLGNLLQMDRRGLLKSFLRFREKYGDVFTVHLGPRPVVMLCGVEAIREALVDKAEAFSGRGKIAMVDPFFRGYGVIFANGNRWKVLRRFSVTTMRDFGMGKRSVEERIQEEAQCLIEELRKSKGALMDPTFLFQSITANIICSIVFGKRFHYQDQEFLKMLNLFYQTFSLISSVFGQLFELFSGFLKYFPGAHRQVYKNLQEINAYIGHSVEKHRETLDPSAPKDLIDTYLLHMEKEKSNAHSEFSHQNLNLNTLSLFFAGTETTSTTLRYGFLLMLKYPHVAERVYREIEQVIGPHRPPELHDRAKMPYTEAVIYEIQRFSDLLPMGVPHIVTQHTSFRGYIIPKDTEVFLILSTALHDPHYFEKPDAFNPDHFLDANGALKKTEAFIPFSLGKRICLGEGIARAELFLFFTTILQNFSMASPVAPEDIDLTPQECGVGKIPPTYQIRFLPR", "assay": "Inhibition of CYP2B6 in human liver microsomes in presence of NADPH by LC-MS/MS analysis", "format": "ADME"}, "[4]": {"tested_on": "Mycobacterium tuberculosis", "assay": "Antitubercular activity against Mycobacterium tuberculosis H37Rv ATCC 27294 in presence of 4% fetal bovine serum", "format": "functional"}, "Mus musculus [5]": {"tested_on": "Mus musculus", "assay": "Hepatotoxicity in BALB/c mouse assessed as change in liver morphology at 200 mg/kg, po qd administered via gavage after 10 days by hematoxylin and eosin staining based analysis", "format": "toxicity, organism-based", "conditions": "in vivo, 240 h", "in_short": "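BALB/c mice dosed orally by gavage once daily at 200 mg/kg; liver and kidney sections stained with H&E and examined for tissue morphology.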"}, "[6]": {"tested_on": "Mycobacterium tuberculosis", "assay": "Growth inhibition of Mycobacterium tuberculosis H37Rv exposed to plasma from BALB/c mouse treated with 300 mg/kg, po administered through microemulsion vehicle as single oral dose per gavage after 1 hr by Resazurin microtiter assay", "format": "functional", "conditions": "read-out: GI", "in_short": "(§2)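 The microemulsion was 10% cholesterol, 10% phosphatidylcholine/sodium oleate/polyoxyl 40 hydrogenated castor oil (3:6:8) and 80% phosphate buffer pH 7.4. Plasma taken at 0.3, 1, 2 or 4 h was tested by REMA for % Mtb growth inhibition, and plasma level was estimated against the in-vitro REMA MIC.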"}, "[7]": {"tested_on": "Mycobacterium tuberculosis", "assay": "Growth inhibition of Mycobacterium tuberculosis H37Rv exposed to plasma from BALB/c mouse treated with 300 mg/kg, po administered through microemulsion vehicle as single oral dose per gavage after 0.3 hrs by Resazurin microtiter assay", "format": "functional", "conditions": "read-out: GI", "in_short": "as §2"}, "[8]": {"tested_on": "Mycobacterium tuberculosis", "assay": "Down-regulation of HSP gene in Mycobacterium tuberculosis H37Rv at 2 times MIC90 after 4 hrs by microarray analysis", "format": "functional"}, "[9]": {"tested_on": "Mycobacterium tuberculosis", "assay": "Antitubercular activity against Mycobacterium tuberculosis H37Rv ATCC 27294 under acidic pH 6 condition", "format": "functional"}, "Escherichia coli": {"tested_on": "Escherichia coli", "assay": "Antimicrobial activity against Escherichia coli ATCC 25922 at 200 uM incubated for 16 hrs", "format": "functional"}, "[10]": {"tested_on": "Mycobacterium tuberculosis", "assay": "Bactericidal activity against Mycobacterium tuberculosis H37Rv ATCC 27294 assessed as colony forming units at 41.24 uM after 48 hrs by time kill analysis", "format": "functional", "in_short": "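Time–kill: H37Rv ATCC 27294 exposed to drug at 41.24 μM, alongside INH 0.72 μM, RMP 0.01 μM and MOX 0.88 μM; log10 CFU/mL followed over days. Counts are the mean of three independent assays, ± SD.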"}, "Mus musculus [11]": {"tested_on": "Mus musculus", "assay": "Genotoxicity in Swiss mouse assessed as incidence of micronucleated peripheral blood reticulocytes at 50 to 500 mg/kg dosed via gavage by micronucleus assay", "format": "toxicity, organism-based", "conditions": "in vivo, po"}, "[12]": {"assay": "Chemical stability in PBS at pH 7.4 assessed as drug degradation after 10 hrs by HPLC-UV analysis", "format": "physicochemical", "conditions": "read-out: Drug degradation"}, "[13]": {"assay": "Stability of the compound in PBS assessed as parent compound remaining at pH 7.4 after 24 hrs by HPLC-UV analysis", "format": "physicochemical", "conditions": "read-out: Stability"}, "Cytochrome P450 3A4": {"molecular_target": "Cytochrome P450 3A4 (Homo sapiens, UniProt P08684)", "sequence (P08684 whole entry)": "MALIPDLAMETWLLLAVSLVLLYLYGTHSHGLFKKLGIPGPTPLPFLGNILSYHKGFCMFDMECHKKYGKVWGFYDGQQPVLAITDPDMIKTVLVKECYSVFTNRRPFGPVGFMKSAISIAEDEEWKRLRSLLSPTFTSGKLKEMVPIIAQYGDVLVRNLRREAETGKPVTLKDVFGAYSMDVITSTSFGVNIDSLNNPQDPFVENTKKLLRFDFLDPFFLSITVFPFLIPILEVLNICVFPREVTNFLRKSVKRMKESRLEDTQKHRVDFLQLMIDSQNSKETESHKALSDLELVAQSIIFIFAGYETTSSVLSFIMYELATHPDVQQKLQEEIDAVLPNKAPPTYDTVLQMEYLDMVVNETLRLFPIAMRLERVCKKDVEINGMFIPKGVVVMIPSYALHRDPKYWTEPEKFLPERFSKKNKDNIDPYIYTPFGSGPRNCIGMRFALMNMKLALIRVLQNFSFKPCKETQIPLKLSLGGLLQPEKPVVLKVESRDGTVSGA", "assay": "Inhibition of CYP3A4 in human liver microsomes in presence of NADPH by LC-MS/MS analysis", "format": "ADME"}, "[14]": {"tested_on": "Mycobacterium tuberculosis", "assay": "Downregulation of hspR gene in Mycobacterium tuberculosis H37Rv at 2 times MIC90 after 4 hrs by microarray analysis", "format": "functional"}, "[15]": {"assay": "Stability of the compound in PBS assessed as parent compound remaining at pH 5.5 after 24 hrs by HPLC-UV analysis", "format": "physicochemical", "conditions": "read-out: Stability"}, "Mus musculus [16]": {"tested_on": "Mus musculus", "assay": "Toxicity in BALB/c mouse assessed as change in heart weight at 200 mg/kg, po qd administered via gavage after 10 days", "format": "organism-based", "conditions": "in vivo, 240 h", "in_short": "as §1"}, "MRC5": {"tested_on": "MRC5", "assay": "Cytotoxicity against human MRC5 cells assessed as reduction in cell viability after 24 hrs by fluorescence assay", "format": "cell-based", "conditions": "MRC5, 24 h", "in_short": "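MRC-5 human lung fibroblasts; cytotoxicity reported as IC50.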"}, "[17]": {"tested_on": "Mycobacterium tuberculosis", "assay": "Antitubercular activity against Mycobacterium tuberculosis H37Rv ATCC 27294 infected in mouse J774A.1 cells at 1.46 to 23.86 ug/ml after 3 days relative to control", "format": "functional"}, "Cytochrome P450 2C8": {"molecular_target": "T2, Cytochrome P450 2C8 (Homo sapiens, UniProt P10632)", "T2 sequence (P10632 whole entry)": "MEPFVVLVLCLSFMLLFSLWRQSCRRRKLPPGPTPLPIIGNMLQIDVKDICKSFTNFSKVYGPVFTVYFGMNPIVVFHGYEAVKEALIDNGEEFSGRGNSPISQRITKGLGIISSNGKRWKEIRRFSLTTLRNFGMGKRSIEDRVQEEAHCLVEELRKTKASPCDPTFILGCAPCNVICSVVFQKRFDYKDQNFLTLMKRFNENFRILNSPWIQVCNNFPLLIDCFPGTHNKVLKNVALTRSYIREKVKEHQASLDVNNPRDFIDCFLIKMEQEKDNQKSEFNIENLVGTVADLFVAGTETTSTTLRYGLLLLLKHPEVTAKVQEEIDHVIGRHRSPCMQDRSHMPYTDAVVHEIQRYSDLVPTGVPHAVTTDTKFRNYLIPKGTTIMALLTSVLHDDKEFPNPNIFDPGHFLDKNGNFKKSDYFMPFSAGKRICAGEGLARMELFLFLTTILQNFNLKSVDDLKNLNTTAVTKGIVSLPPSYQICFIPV", "assay": "Inhibition of CYP2C8 in human liver microsomes in presence of NADPH by LC-MS/MS analysis", "format": "ADME"}},
  "note": "Activity calls are given as the source filed them. The rule behind the calls is not given here.",
  "data": [
    {"smiles": "O=C(N/N=C/c1ccc2no[n+]([O-])c2c1)c1ccncc1", "values": [
      {"measurement": "Activity", "setting": "Mus musculus [1]", "result": "Non-Toxic"},
      {"measurement": "Activity", "setting": "Staphylococcus aureus", "result": "inactive"},
      {"measurement": "Activity", "setting": "Mus musculus [2]", "result": "Non-Toxic"},
      {"measurement": "Activity", "setting": "Mus musculus [3]", "result": "Non-Toxic"},
      {"measurement": "IC50", "setting": "Cytochrome P450 2B6", "result": "> 20", "unit": "µM"},
      {"measurement": "MIC90", "setting": "[4]", "result": 9.81, "unit": "µM"},
      {"measurement": "Activity", "setting": "Mus musculus [5]", "result": "Non-Toxic"},
      {"measurement": "inhibition in vivo at 300 mg/kg", "setting": "[6]", "result": 79, "unit": "%"},
      {"measurement": "inhibition in vivo at 300 mg/kg", "setting": "[7]", "result": 65.7, "unit": "%"},
      {"measurement": "Activity", "setting": "[8]", "result": "Active"},
      {"measurement": "MIC90", "setting": "[9]", "result": 3.41, "unit": "µM"},
      {"measurement": "Activity", "setting": "Escherichia coli", "result": "inactive"},
      {"measurement": "Activity", "setting": "[10]", "result": 6.7, "unit": "log10CFU/ml"},
      {"measurement": "Activity", "setting": "Mus musculus [11]", "result": "Non-Toxic"},
      {"measurement": "degraded at 10 h", "setting": "[12]", "result": 20, "unit": "%"},
      {"measurement": "remaining at 24 h", "setting": "[13]", "result": 75, "unit": "%"},
      {"measurement": "IC50", "setting": "Cytochrome P450 3A4", "result": "> 20", "unit": "µM"},
      {"measurement": "Activity", "setting": "[14]", "result": "Active"},
      {"measurement": "remaining at 24 h", "setting": "[15]", "result": 67, "unit": "%"},
      {"measurement": "Activity", "setting": "Mus musculus [16]", "result": "Non-Toxic"},
      {"measurement": "IC50", "setting": "MRC5", "result": 519, "unit": "µM"},
      {"measurement": "inhibition (INH)", "setting": "[17]", "result": 90, "unit": "%"},
      {"measurement": "IC50", "setting": "Cytochrome P450 2C8", "result": "> 20", "unit": "µM"}
    ]}
  ]
}
